T cruzi inh – blocks replication of Trypanosoma cruzi; T. cruzi beta-gal in NIH3T3, luminescence, 90 h; inhibition, % (test concentration not listed); hit rate 1.4% among 300,000;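 active = mean inhibition across valid replicates above about 55%, limit read from the data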;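 also: signal also drops with host cell toxicity which is not excluded here; 0% = plate median of DMSO wells and 100% = zero luminescence signal; higher percent means less beta-gal luminescence so fewer parasites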
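System: Mouse NIH/3T3 fibroblasts infected with β-gal-expressing T. cruzi Tulahuen C4 | Quantity: NIH/3T3 cells, 5,000 per well | Reagent: 5000 reporter trypomastigotes per well | Dosing: Compound pinned at 50 nL/well, DMSO | Schedule: 3 h host attachment, then at least 90 h co-culture | Detection: GalScreen luminescence, 60 min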
HSF-1 act – increases HSF-1 driven luciferase reporter signal. activation, % at 9 µM. NIH3T3-HGL HSF-1 luciferase reporter, MG132, 8 h; 100% = twice DMSO control signal. hit rate 1.7% among 300,000. AID 504408;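 active = mean replicate activation of at least 50% with a set share of replicates each reaching 50%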;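 also: 0% = median of the neutral control wells and 100% = twice that signal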
Lmaj promast – Leishmania major promastigote growth inhibition; Leishmania major promastigotes, resazurin fluorescence viability; inhibition, % at 10 µM; hit rate 9% among 200,000; in the data active = inhibition above about 50%;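 also: promastigotes grown with compound for 44 hours at 28 °C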
HSF1 inhib – HSF1 inhibition; NIH3T3-HGL HSE-luciferase, MG132-induced, luminescence 8 h; active compounds read low; activity change, negative = inhibition, % at 7.5 µM (by protocol); hit rate 0.77% among 300,000;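 active = more than half of replicate wells show activity change below -50%, luminescence cut by over half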;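 also: luciferase reports HSF-1 transcriptional activity via heat shock element; 0% = median of DMSO wells and -100% = zero luminescence signal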
Hsp70 activator – Hsp70 transcriptional activation, primary screen | HeLa Hsp70 promoter luciferase reporter, luminescence; scaled: vehicle 0, proteasome-inhibitor control 100% | activation, % at 10 µM | hit rate 0.04% among 200,000;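 active = activation above the mean across all tested compounds plus 3 SD, cutoff set per campaign, cut at about 5.5% in these data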;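 also: 100% = MG132 at 30 µM as the positive control and 0% = DMSO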
Starred values were filed as active, the others as inactive. The sample as a whole holds a higher share of hits than the screen did.

Cn1c(CCNC(=O)c2cccs2)nnc1SCC(=O)Nc1nc(-c2ccccc2)cs1 was read as T cruzi inh 5, HSF-1 act 54*, Lmaj promast 1, HSF1 inhib 11 and Hsp70 activator 0.
`CCOC(=O)C1CCN(Cc2ccc(F)cc2)CC1` gave Lmaj promast 89* and Hsp70 activator 0.
`COC(=O)c1c(NC(=O)CN2C(=O)C(=O)N(CC(C)C)C2=O)sc(C)c1C` gave T cruzi inh -3, HSF-1 act 5 and HSF1 inhib -7.
CC(C)c1ccc(N(C(=O)CNC(=O)c2ccco2)C(C(=O)NC2CCCC2)c2ccncc2)cc1 (stereo not given) was read as T cruzi inh 48, HSF-1 act 168* and HSF1 inhib 84.
COc1ccc(-c2cc(C(F)(F)F)n3nc(C(=O)NCCCn4ccnc4)cc3n2)cc1 was read as T cruzi inh 7, HSF-1 act -14, Lmaj promast 90*, HSF1 inhib -4 and Hsp70 activator 0.
For O=[N+]([O-])c1cc(/C=N/Nc2nc3ccccc3[nH]2)c(O)cc1O the results were T cruzi inh 29, HSF-1 act 305*, Lmaj promast 99*, HSF1 inhib 247 and Hsp70 activator 0.
`CC(=O)Oc1ccc(C(=O)NCc2ccco2)cc1` gave T cruzi inh -17, HSF-1 act -11 and HSF1 inhib -8.
For CCOc1ccccc1CNC(=O)c1ccc2nc(N3CCOCC3)sc2c1 the results were T cruzi inh 10, HSF-1 act -2 and HSF1 inhib 1.
Screening CC(C)n1c(O)c(N=NC(=O)Cc2csc(N3CCOCC3)n2)c2ccccc21 returned T cruzi inh 20, Lmaj promast -2 and Hsp70 activator 0.
`Cc1cc(/C=C2\SC(=O)N(C)C2=O)c(C)n1-c1ccc(S(N)(=O)=O)cc1` gave T cruzi inh 6, HSF-1 act 3 and HSF1 inhib 4.
For Cc1cc(C)c2nc(NC(=O)c3cccc(S(=O)(=O)N4CCc5ccccc54)c3)sc2c1 the results were T cruzi inh 11, HSF-1 act 11, Lmaj promast 17, HSF1 inhib 6 and Hsp70 activator 0.
Screening CC1(C)Cc2c(cnn2-c2ccccc2)-c2c1c1ccccc1n2CC(O)CCl (stereo not given) returned T cruzi inh 15, HSF-1 act 10, Lmaj promast 100*, HSF1 inhib 12 and Hsp70 activator 0.
`CCOC(=O)c1nc(NCc2ccccc2F)c2ccccc2n1` gave T cruzi inh 11, HSF-1 act 22, Lmaj promast 50, HSF1 inhib 9 and Hsp70 activator 0.
CCCc1nc2ccccc2c(C(=O)OCC(=O)N2CCc3ccccc32)c1CC was read as T cruzi inh 58*, HSF-1 act -4, Lmaj promast 99*, HSF1 inhib -11 and Hsp70 activator 0.
For COC(=O)C1=CN(Cc2ccc(OC)c(OC)c2)C=C(C(=O)OC)C1c1cccc(F)c1 the results were T cruzi inh 63*, HSF-1 act 22 and HSF1 inhib 8.
Cc1nn(-c2ccccc2)c2nc(N)c(C#N)c(-c3ccc(C(C)(C)C)cc3)c12 was read as T cruzi inh 35, HSF-1 act 5 and HSF1 inhib 3.
For CC(C)C(NC(=O)/C(=C/c1ccco1)NC(=O)c1ccc(Br)o1)C(=O)O (stereo not given) the results were T cruzi inh -2, HSF-1 act -1 and HSF1 inhib -5.
Screening O=C(N/N=C/c1ccncc1)c1ccc2c(c1)OCO2 returned T cruzi inh -4, HSF-1 act 2, Lmaj promast -2, HSF1 inhib -15 and Hsp70 activator 0.
Screening NC(=O)c1cc(S(=O)(=O)NCCc2ccc(S(N)(=O)=O)cc2)cs1 returned T cruzi inh -23, HSF-1 act -6 and HSF1 inhib -2.
Screening Cc1ccc(NC(=O)c2cc3c(s2)CCCC3)cc1S(=O)(=O)Nc1ccccc1Cl returned T cruzi inh 19, HSF-1 act 38, Lmaj promast 19, HSF1 inhib 7 and Hsp70 activator -1.
Screening COC(=O)C(=CC(=CN(C)C)C=C(C(=O)OC)C(=O)OC)C(=O)OC returned T cruzi inh 0, HSF-1 act -1 and HSF1 inhib -4.
Screening Cc1[nH]nc2c1C(c1ccc(F)cc1)C(C#N)=C(N)O2 (stereo not given) returned T cruzi inh -24, HSF-1 act 10, Lmaj promast 33, HSF1 inhib 4 and Hsp70 activator 0.
Screening C/C(=N\Nc1nc2c(s1)CCCC2)c1ccccc1 returned T cruzi inh inconclusive, HSF-1 act 19, Lmaj promast 52*, HSF1 inhib -4 and Hsp70 activator 0.
Screening O=C(NCc1ccc(F)cc1)c1ccc(N2CCc3ccccc32)c([N+](=O)[O-])c1 returned T cruzi inh 34, HSF-1 act -6, Lmaj promast 92*, HSF1 inhib -11 and Hsp70 activator 0.
Screening Cc1ccc(C)c(N2C(=O)CC(N3CCN(Cc4ccc5c(c4)OCO5)CC3)C2=O)c1 (stereo not given) returned T cruzi inh 17, HSF-1 act 13, Lmaj promast 87*, HSF1 inhib 2 and Hsp70 activator 0.
Screening COCCNC(=O)Cn1cnc2c(cnn2-c2ccc(C)cc2)c1=O returned T cruzi inh -7, HSF-1 act 16 and HSF1 inhib 1.
Screening Cc1ccc(C(=O)OC(C)CN2CCN(C)CC2)cc1 (stereo not given) returned HSF-1 act 4 and HSF1 inhib 4.
C=C(C)Cn1c(C)cc(C)c(S(=O)(=O)c2cccc(C)c2)c1=O was read as T cruzi inh 10, HSF-1 act 11, Lmaj promast 96*, HSF1 inhib -4 and Hsp70 activator 0.
`O=C(CCS(=O)(=O)c1ccccc1)Nc1ccccn1` gave T cruzi inh -9, HSF-1 act 59* and HSF1 inhib 17.
`Brc1ccc(-c2nnc3sc(CNCc4ccc5c(c4)OCO5)cn23)cc1` gave T cruzi inh 2, HSF-1 act 6, Lmaj promast 85*, HSF1 inhib -3 and Hsp70 activator 0.
`COc1ccc(CCn2c(=N)c(C(=O)NCC3CCCO3)cc3c(=O)n4cccc(C)c4nc32)cc1` (stereo not given) gave T cruzi inh 58*, HSF-1 act -4 and HSF1 inhib -5.
`COc1ccc(OC)c(Nc2nc(N)nc(CCl)n2)c1` gave HSF-1 act 3 and HSF1 inhib -1.
Cc1cc(NC(=O)CCN2C(=O)C3C4CCC(C4)C3C2=O)c(C)cc1Br (stereo not given) was read as T cruzi inh -9, HSF-1 act 5, Lmaj promast 4, HSF1 inhib 3 and Hsp70 activator 0.
For CCn1c(SCC(=O)Nc2nccs2)nnc1-c1ccc(S(=O)(=O)N2CCCCC2)cc1 the results were T cruzi inh 11, HSF-1 act 5, Lmaj promast 56*, HSF1 inhib 4 and Hsp70 activator 0.
